Data set [1] addresses cGMP-dependent protein kinase 2 (Homo sapiens) (UniProt Q13237). As to the kind of experiment: Inhibition of wild-type human partial length PRKG2 (S422 to F762 residues) expressed in HEK293 cells assessed as residual activity at 1000 nM after 30 mins by Kinomescan method relative to control. The format is cell-based.
Data set [2] relates to Epidermal growth factor receptor (Homo sapiens), P00533 [UNDEFINED MUTATION]. As to the kind of experiment: Inhibition of human partial length EGFR L747-E749del/A750P mutant expressed in Escherichia coli BL21 assessed as residual activity at 1000 nM after 30 mins by Kinomescan method relative to control. In outline: (§1)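 KINOMEscan binding panel of 456 kinases, with the test compound at a single concentration of 1 µM. Read-out is Percent Control.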

In data set [3] the target is Bone morphogenetic protein receptor type-1A (Homo sapiens) (UniProt P36894). Kind of data set: Inhibition of wild-type human partial length BMPR1A (Q214 to I532 residues) expressed in Escherichia coli BL21 assessed as residual activity at 1000 nM after 30 mins by Kinomescan method relative to control.
Data set [4] addresses Mitogen-activated protein kinase 4 (Homo sapiens) (UniProt P31152). Kind of data set: Inhibition of wild-type human partial length ERK4 (M1 to L365 residues) expressed in Escherichia coli BL21 assessed as residual activity at 1000 nM after 30 mins by Kinomescan method relative to control.
In data set [5] the target is Mitogen-activated protein kinase kinase kinase 19 (Homo sapiens) (UniProt Q56UN5). As to the kind of experiment: Inhibition of wild-type human partial length YSK4 (T1019 to H1328 residues) expressed in HEK293 cells assessed as residual activity at 1000 nM after 30 mins by Kinomescan method relative to control. The data set is classed as cell-based.
For data set [6], the target named is Serine/threonine-protein kinase Nek9 (Homo sapiens) (UniProt Q8TD19). Kind of data set: Inhibition of wild-type human partial length NEK9 (P32 to R328 residues) expressed in Escherichia coli BL21 assessed as residual activity at 1000 nM after 30 mins by Kinomescan method relative to control.
Data set [7] has as its target Wee1-like protein kinase 2 (Homo sapiens) (UniProt P0C1S8). Kind of data set: Inhibition of wild-type human partial length WEE2 (M204 to K492 residues) expressed in Escherichia coli BL21 assessed as residual activity at 1000 nM after 30 mins by Kinomescan method relative to control.
Data set [8] deals with LIM domain kinase 2 (Homo sapiens) (UniProt P53671). Kind of data set: Inhibition of wild-type human full length LIMK2 (M1 to P638 residues) expressed in Escherichia coli BL21 assessed as residual activity at 1000 nM after 30 mins by Kinomescan method relative to control. In outline: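 Single-concentration screen at 1 µM across a 456-kinase KINOMEscan panel. The read-out is Percent Control for each kinase.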

Data set [9] addresses Serine/threonine-protein kinase ULK3 (Homo sapiens) (UniProt Q6PHR2). Kind of data set: Inhibition of wild-type human partial length ULK3 (M1 to Q290 residues) expressed in HEK293 cells assessed as residual activity at 1000 nM after 30 mins by Kinomescan method relative to control. The data set is classed as cell-based.
Data set [10] concerns the target Cyclin-G-associated kinase (Homo sapiens) (UniProt O14976). As to the kind of experiment: Inhibition of wild-type human partial length GAK (G13 to Y338 residues) expressed in Escherichia coli BL21 assessed as residual activity at 1000 nM after 30 mins by Kinomescan method relative to control.
Data set [11] concerns the target Myosin light chain kinase (Homo sapiens) (UniProt Q32MK0). Kind of data set: Inhibition of wild-type human partial length MLCK (D488 to K800 residues) expressed in Escherichia coli BL21 assessed as residual activity at 1000 nM after 30 mins by Kinomescan method relative to control.
In data set [12] the target is Dual specificity mitogen-activated protein kinase kinase 6 (Homo sapiens) (UniProt P52564). Kind of data set: Inhibition of wild-type human partial length MEK6 (K36 to D334 residues) expressed in Escherichia coli BL21 assessed as residual activity at 1000 nM after 30 mins by Kinomescan method relative to control.
The test system of data set [13] is Epidermal growth factor receptor (Homo sapiens), P00533 [UNDEFINED MUTATION]. Kind of data set: Inhibition of human partial length EGFR L747-T751del/Sins mutant expressed in Escherichia coli BL21 assessed as residual activity at 1000 nM after 30 mins by Kinomescan method relative to control. In outline:
as §1

The target of data set [14] is Serine/threonine-protein kinase D3 (Homo sapiens) (UniProt O94806). As to the kind of experiment: Inhibition of wild-type human partial length PRKD3 (S543 to E863 residues) expressed in Escherichia coli BL21 assessed as residual activity at 1000 nM after 30 mins by Kinomescan method relative to control.
In data set [15] the test system is eIF-2-alpha kinase GCN2 (Homo sapiens), Q9P2K8 [S808G]. As to the kind of experiment: Inhibition of wild-type human partial length GCN2 kinase domain 2 (R585 to T1018 residues) S808G mutant expressed in Escherichia coli BL21 assessed as residual activity at 1000 nM after 30 mins by Kinomescan method relative to control.
The test system of data set [16] is Tyrosine-protein kinase ABL1 (Homo sapiens), P00519 [F317I]. Kind of data set: Inhibition of human non-phosphorylated ABL1 F317I mutant (S229 to K512 residues) expressed in HEK293 cells assessed as residual activity at 1000 nM after 30 mins by Kinomescan method relative to control. The data set is classed as cell-based. In outline: as §1
The test system of data set [17] is Receptor-type tyrosine-protein kinase FLT3 (Homo sapiens), P36888 [D835Y]. Kind of data set: Inhibition of human partial length FLT3 D835Y mutant (Q580 to Y969 residues) expressed in Escherichia coli BL21 assessed as residual activity at 1000 nM after 30 mins by Kinomescan method relative to control. In outline:
as §1

Data set [18] deals with VEGFR2 (vascular endothelial growth factor receptor 2) (Homo sapiens, UniProt P35968). As to the kind of experiment: Inhibition of wild-type human partial length VEGFR2 (R787 to P1253 residues) expressed in HEK293 cells assessed as residual activity at 1000 nM after 30 mins by Kinomescan method relative to control. The data set is classed as cell-based. The note with it: read-out: Activity.

In data set [19] the target is MAP kinase-interacting serine/threonine-protein kinase 2 (Homo sapiens) (UniProt Q9HBH9). Kind of data set: Inhibition of wild-type human partial length MKNK2 (G63 to S388 residues) expressed in HEK293 cells assessed as residual activity at 1000 nM after 30 mins by Kinomescan method relative to control. The format is cell-based.
For data set [20], the target named is Mitogen-activated protein kinase 15 (Homo sapiens) (UniProt Q8TD08). Kind of data set: Inhibition of wild-type human partial length ERK8 (M1 to P437 residues) expressed in Escherichia coli BL21 assessed as residual activity at 1000 nM after 30 mins by Kinomescan method relative to control.
The subject of data set [21] is Tyrosine-protein kinase ABL1 (Homo sapiens), P00519 [Y253F]. Kind of data set: Inhibition of human phosphorylated ABL1 Y253F mutant (S229 to K512 residues) expressed in HEK293 cells assessed as residual activity at 1000 nM after 30 mins by Kinomescan method relative to control. The format is cell-based. In outline:
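Single-point screen at a fixed 1 µM, run within a 456-kinase DiscoveRx KINOMEscan panel. Each kinase's read-out is Percent Control, i.e. signal relative to a control without compound. Hits were scored by a Percent Control < 35 cut-off, and an S(35) selectivity score was calculated across the non-mutant kinases.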

Chain of Epidermal growth factor receptor (Homo sapiens), P00533 [UNDEFINED MUTATION] (P00533 whole entry, looked up, stated change not applied): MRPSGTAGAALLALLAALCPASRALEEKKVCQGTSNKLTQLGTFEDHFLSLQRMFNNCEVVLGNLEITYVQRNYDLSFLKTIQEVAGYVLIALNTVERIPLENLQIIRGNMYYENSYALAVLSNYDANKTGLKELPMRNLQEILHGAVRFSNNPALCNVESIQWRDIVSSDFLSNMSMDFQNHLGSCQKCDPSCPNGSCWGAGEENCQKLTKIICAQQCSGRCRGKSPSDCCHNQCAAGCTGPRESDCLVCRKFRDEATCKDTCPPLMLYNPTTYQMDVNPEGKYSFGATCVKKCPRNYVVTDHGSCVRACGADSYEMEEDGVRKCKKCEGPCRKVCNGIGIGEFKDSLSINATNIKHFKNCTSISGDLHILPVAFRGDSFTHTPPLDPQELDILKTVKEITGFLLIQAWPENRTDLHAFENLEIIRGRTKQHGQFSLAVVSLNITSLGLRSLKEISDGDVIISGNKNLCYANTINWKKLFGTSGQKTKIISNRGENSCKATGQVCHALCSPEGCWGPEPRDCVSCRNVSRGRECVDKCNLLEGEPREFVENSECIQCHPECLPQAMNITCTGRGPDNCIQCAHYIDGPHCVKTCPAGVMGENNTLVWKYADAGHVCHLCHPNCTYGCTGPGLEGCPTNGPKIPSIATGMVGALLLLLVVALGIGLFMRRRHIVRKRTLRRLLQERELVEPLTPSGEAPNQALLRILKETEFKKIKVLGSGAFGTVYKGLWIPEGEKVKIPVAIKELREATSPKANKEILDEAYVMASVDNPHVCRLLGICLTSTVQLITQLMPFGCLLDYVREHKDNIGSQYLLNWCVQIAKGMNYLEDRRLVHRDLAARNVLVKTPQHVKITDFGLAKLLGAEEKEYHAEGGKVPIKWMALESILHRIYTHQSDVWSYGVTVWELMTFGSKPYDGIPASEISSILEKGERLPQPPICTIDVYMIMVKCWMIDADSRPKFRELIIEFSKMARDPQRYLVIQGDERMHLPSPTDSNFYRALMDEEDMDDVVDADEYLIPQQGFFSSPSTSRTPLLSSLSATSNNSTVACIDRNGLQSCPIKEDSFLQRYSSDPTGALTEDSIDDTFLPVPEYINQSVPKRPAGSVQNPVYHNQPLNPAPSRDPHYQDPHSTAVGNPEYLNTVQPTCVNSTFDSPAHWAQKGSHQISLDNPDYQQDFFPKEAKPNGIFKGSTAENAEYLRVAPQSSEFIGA
Chain of Serine/threonine-protein kinase D3 (Homo sapiens) (O94806 whole entry, the tested form may be a part): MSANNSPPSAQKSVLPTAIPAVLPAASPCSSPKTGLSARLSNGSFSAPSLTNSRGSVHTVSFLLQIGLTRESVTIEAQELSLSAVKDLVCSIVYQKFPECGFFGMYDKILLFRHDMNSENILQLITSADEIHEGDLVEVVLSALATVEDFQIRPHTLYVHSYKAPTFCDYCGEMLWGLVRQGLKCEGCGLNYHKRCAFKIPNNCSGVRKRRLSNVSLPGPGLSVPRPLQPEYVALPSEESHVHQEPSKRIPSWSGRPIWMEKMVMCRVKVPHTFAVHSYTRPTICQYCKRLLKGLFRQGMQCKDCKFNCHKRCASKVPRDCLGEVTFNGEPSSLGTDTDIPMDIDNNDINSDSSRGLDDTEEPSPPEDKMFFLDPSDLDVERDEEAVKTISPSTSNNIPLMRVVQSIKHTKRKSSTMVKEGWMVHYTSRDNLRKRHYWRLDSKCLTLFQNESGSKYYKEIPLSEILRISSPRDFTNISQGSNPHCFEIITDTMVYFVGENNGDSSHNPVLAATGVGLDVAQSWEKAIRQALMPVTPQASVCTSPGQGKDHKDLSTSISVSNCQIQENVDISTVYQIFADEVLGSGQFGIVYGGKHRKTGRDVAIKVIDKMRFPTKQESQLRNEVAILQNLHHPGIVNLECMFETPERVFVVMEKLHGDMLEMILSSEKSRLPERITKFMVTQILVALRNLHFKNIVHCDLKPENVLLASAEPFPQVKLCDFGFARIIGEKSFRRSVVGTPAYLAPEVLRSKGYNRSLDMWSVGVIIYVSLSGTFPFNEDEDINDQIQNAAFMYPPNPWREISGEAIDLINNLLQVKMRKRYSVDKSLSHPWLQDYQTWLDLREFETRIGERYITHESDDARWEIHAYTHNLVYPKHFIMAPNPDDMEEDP
Chain of VEGFR2 (vascular endothelial growth factor receptor 2) (P35968 whole entry, the tested form may be a part): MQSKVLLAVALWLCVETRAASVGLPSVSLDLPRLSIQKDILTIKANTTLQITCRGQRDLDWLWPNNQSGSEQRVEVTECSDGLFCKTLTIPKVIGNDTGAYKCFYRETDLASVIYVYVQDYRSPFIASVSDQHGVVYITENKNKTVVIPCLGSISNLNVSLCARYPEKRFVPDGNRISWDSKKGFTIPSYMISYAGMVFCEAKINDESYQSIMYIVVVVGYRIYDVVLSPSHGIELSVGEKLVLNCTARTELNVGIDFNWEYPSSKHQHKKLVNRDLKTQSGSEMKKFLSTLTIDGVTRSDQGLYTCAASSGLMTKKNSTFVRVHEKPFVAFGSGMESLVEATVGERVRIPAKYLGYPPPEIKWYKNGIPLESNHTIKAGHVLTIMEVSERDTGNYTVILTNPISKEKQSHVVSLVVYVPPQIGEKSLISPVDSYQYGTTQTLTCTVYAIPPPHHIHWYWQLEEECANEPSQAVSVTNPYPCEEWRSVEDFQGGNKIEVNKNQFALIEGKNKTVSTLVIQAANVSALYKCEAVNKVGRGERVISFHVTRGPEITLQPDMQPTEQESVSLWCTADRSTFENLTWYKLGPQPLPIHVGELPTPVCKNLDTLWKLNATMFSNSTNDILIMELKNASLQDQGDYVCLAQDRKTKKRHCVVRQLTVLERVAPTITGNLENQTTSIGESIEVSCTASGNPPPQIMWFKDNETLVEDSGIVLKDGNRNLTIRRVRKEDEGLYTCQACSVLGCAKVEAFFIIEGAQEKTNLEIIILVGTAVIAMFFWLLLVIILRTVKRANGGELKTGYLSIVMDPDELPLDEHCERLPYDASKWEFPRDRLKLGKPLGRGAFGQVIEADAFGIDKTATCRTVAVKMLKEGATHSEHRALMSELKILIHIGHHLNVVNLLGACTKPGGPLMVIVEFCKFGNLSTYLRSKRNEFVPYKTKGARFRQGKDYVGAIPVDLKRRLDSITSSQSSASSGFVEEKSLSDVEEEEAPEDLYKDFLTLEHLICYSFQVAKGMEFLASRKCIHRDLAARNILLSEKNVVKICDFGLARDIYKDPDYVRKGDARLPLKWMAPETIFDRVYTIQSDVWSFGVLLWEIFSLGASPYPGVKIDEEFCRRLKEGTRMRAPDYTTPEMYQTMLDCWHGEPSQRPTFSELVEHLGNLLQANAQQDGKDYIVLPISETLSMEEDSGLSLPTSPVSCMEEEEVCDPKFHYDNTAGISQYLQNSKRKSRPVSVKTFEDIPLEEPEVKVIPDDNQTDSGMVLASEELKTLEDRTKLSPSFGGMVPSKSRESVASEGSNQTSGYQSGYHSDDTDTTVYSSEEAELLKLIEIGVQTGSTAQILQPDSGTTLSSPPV
Chain of Myosin light chain kinase (Homo sapiens) (Q32MK0 whole entry, the tested form may be a part): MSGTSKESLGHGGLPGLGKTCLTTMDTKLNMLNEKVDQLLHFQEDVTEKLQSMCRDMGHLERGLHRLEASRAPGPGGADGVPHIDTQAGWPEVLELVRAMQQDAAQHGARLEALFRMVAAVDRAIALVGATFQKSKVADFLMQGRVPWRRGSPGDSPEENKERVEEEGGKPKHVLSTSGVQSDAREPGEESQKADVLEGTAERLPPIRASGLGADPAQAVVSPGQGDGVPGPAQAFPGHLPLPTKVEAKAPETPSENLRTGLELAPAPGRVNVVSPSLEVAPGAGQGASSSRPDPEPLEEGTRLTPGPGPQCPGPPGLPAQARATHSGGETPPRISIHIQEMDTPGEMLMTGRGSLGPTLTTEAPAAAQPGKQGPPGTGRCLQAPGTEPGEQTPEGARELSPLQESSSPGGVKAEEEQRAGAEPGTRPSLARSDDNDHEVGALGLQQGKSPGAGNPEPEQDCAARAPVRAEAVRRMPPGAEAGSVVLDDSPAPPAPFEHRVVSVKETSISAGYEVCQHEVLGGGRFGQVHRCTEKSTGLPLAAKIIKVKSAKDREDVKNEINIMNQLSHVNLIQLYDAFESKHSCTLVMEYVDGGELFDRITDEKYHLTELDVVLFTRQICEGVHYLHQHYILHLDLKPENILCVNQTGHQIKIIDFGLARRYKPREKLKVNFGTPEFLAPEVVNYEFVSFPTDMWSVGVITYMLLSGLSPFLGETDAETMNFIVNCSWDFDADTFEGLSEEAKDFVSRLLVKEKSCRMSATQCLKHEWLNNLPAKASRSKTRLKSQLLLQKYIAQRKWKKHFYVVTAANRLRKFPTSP
Chain of cGMP-dependent protein kinase 2 (Homo sapiens) (Q13237 whole entry, the tested form may be a part): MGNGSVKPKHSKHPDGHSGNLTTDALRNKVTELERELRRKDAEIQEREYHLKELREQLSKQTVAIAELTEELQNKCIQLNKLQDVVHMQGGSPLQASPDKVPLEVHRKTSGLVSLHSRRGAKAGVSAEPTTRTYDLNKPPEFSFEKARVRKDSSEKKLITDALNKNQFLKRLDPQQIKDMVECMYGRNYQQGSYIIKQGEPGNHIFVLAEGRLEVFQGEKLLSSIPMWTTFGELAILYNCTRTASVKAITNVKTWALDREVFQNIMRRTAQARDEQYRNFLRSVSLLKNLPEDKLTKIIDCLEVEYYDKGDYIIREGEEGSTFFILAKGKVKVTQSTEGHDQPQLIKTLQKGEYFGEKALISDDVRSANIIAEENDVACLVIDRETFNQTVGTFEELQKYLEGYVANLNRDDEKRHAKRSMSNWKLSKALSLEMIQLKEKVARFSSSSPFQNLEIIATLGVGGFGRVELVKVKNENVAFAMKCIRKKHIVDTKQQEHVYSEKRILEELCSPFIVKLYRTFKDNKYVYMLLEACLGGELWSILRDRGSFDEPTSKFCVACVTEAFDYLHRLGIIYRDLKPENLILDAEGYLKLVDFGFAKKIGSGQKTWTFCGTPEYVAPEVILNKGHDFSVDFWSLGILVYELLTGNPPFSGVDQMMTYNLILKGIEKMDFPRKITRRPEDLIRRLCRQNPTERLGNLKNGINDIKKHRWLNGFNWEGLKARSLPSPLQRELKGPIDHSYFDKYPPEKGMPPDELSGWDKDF

Consider `COc1cc(OC)c(Cl)c(N2Cc3cnc(Nc4ccc(F)cc4)nc3N(C3CCN(C(=O)/C=C/CN(C)C)CC3)C2=O)c1Cl`, for which the Activity in [1] was found to be 100%; in [2] it was 96%; in data set [3], 100%; in data set [4], 94%; in data set [5], 93%; in [6], 100%. Also, the Activity came out at 99% in [7]; 100% in data set [8]; 99% in data set [9]; 96% in [10]; 99% in data set [11]; 92% in data set [12]. Also, the Activity in [13] came out at 95%; in data set [14] it was 100%; in data set [15], 46%; in [16], 100%; in [17], 83%; in data set [19], 86%. For the same compound, the Activity turned out to be 100% in data set [20] and 38% in data set [21]. Moreover, the activity at 0.5 h, 1 µM in data set [18] is 7.3%.
